Source: ChEMBL document CHEMBL2434966, “Novel N-4-piperazinyl-ciprofloxacin-chalcone hybrids: synthesis, physicochemical properties, anticancer and topoisomerase I and II inhibitory activity” (Eur J Med Chem, 2013)

Columns and labels:
[1] = molecular target: T1, DNA topoisomerase 1 (Homo sapiens) (UniProt P11387); assay: Inhibition of human recombinant topoisomerase 1-mediated relaxation of supercoiled pBR322 DNA at 20 uM after 30 mins by agarose gel electrophoresis relative to control
T1 sequence (whole entry): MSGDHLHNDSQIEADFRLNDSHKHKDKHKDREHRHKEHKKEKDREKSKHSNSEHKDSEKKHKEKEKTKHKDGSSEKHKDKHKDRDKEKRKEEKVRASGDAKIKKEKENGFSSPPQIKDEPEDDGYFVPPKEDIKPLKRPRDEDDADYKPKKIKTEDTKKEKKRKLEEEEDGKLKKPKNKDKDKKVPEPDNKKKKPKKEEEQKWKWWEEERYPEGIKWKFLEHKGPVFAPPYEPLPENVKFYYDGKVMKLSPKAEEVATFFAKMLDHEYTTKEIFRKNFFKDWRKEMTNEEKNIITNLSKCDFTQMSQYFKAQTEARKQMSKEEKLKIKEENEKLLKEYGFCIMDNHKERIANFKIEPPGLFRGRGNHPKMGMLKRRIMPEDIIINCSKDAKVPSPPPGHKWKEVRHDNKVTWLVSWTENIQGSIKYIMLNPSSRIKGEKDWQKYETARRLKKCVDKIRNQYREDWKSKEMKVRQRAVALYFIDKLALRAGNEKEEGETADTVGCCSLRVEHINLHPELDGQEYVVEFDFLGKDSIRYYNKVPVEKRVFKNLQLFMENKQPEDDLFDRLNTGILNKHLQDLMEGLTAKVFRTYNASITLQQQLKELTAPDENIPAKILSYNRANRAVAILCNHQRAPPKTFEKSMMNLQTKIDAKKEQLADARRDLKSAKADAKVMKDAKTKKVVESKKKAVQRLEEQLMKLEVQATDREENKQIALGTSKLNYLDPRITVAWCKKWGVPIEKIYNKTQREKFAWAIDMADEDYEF
Procedure, shortened: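 Recombinant human topo I (0.4 units) with 100 ng supercoiled pBR322, 37 °C for 30 min in Tris-HCl pH 7.9, 150 mM NaCl, 0.1% BSA, 1 mM spermidine, 5% glycerol. Compounds came from 20 mM DMSO stocks, with matched DMSO in the enzyme-only control. Stopped with sarcosyl; 1% agarose/TAE gel, ethidium stain, UV densitometry. Camptothecin was the positive control.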

CAKI-1 = assay: Growth inhibition of human CAKI-1 cells after 48 hrs by sulforhodamine B assay; format: functional; conditions: CAKI-1, 48 h
Procedure, shortened: (§1)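 NCI 60-panel five-dose test at 10-fold dilutions, 10^-4 to 10^-8 M, with 48 h continuous exposure and SRB protein read-out. Percent growth derived from time-zero, untreated-control and treated absorbances. GI50 is the concentration where [(Ti-Tz)/(C-Tz)]×100 = 50. TGI is taken at Ti = Tz. LC50 is taken at [(Ti-Tz)/Tz]×100 = -50.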

Malme-3M = assay: Growth inhibition of human MALME-3M cells after 48 hrs by sulforhodamine B assay; format: functional; procedure, shortened: as §1
SF-268 = assay: Growth inhibition of human SF268 cells assessed as cell growth at 10^-5 M after 48 hrs by sulforhodamine B assay; format: functional; conditions: SF-268, 48 h, read-out: Activity
Procedure, shortened: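 NCI 60-cell-line primary one-dose screen. Cells were exposed to a single 10^-5 M concentration for 48 h. The end point was sulforhodamine B protein staining, read spectrophotometrically. Results are reported as percent growth of treated cells relative to untreated control cells.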

HT-29 = assay: Growth inhibition of human HT-29 cells assessed as cell growth at 10^-5 M after 48 hrs by sulforhodamine B assay; format: functional; conditions: HT-29, 48 h, read-out: Activity
Procedure, shortened: (§2)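 NCI 60-cell-line primary screen. Single concentration of 10^-5 M, 48 h incubation. End point by sulforhodamine B protein staining read spectrophotometrically. Reported as percent growth of treated cells relative to untreated control cells.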

A549 = assay: Growth inhibition of human A549/ATCC cells assessed as cell growth at 10^-5 M after 48 hrs by sulforhodamine B assay; format: functional; conditions: A549, 48 h, read-out: Activity; procedure, shortened: as §2
HL-60(TB) = assay: Growth inhibition of human HL-60(TB) cells assessed as cell growth at 10^-5 M after 48 hrs by sulforhodamine B assay; format: functional; conditions: HL-60, 48 h, read-out: Activity
Procedure, shortened: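 NCI one-dose primary screen: compound added once at 10^-5 M, cultures incubated 48 h, end point by SRB protein-binding dye. Result given as percent growth of treated cells relative to untreated control cells, measured spectrophotometrically.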

HOP-92 = assay: Growth inhibition of human HOP92 cells after 48 hrs by sulforhodamine B assay; format: functional; conditions: HOP-92, 48 h; procedure, shortened: as §1

Structure (SMILES)	inhibition [1] [%]	GI50 (CAKI-1) [µM]	LC50 (concentration killing 50% of starting cells) (CAKI-1) [µM]	TGI (CAKI-1) [µM]	GI50 (Malme-3M) [µM]	LC50 (Malme-3M) [µM]	TGI (Malme-3M) [µM]	growth at 10 µM (SF-268) [%]	growth at 10 µM (HT-29) [%]	growth at 10 µM (A549) [%]	growth at 10 µM (HL-60(TB)) [%]	GI50 (HOP-92) [µM]	TGI (HOP-92) [µM]	CC50 (HOP-92; read-out: LC50 (the source's name)) [µM]
COc1cc(/C=C/C(=O)c2ccc(NC(=O)CN3CCN(c4cc5c(cc4F)c(=O)c(C(=O)O)cn5C4CC4)CC3)cc2)cc(OC)c1OC	11.5	1.13	> 100	> 100	1.81	> 100	7.65	-1.11	-3.37	-19.2	-33.7	–	–	–
O=C(CN1CCN(c2cc3c(cc2F)c(=O)c(C(=O)O)cn3C2CC2)CC1)Nc1ccc(C(=O)/C=C/c2ccccc2)cc1	6.4	1.76	> 100	5.32	2.89	> 100	8.87	37	11.4	4.12	40.9	0.43	3.82	> 100
